HTR1A agonist = activates the human 5-HT1a serotonin receptor | P08908 | CHO 5-HT1a Ga15 NFAT-bla reporter, FRET ratio; 0% basal, 100% maximal reference agonist | activation, % at 10 µM | actives 0.56% (n = 65,000) | AID 567;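 active = activation above the screen-wide mean activation plus 3 SD, cut at about 19% in these data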;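 also: 0% = DMSO wells and 100% = 5-CT at EC100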
HTR1E antagonist = antagonists of human 5-HT1E serotonin receptor. actives 0.99% (n = 65,000). inhibition, % at 6 µM. P28566. CHO 5-HT1E Ga15 NFAT-bla reporter, FRET, antagonist;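 active = inhibition above a set limit, the mean inhibition across every tested compound plus 3 SD, cut at about 29% in these data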;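 also: signal is the 460 over 535 nm emission ratio of beta-lactamase substrate; 0% = agonist plus DMSO wells and 100% = wells without agonist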
Target sequence (P28566 whole entry, looked up): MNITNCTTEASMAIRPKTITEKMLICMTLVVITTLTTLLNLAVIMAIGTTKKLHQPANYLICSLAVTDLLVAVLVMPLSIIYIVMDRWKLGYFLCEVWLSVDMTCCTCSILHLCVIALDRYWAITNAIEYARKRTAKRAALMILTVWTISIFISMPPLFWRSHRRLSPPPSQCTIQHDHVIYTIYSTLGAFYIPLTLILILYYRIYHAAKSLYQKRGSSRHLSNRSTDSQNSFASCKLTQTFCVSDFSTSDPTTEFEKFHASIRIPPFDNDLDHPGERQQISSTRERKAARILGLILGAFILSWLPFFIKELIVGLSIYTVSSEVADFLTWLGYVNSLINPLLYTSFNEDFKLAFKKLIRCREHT
5-HT1A blocker = 5-HT1a (human) receptor antagonism. AID 612. inhibition, % at 10 µM. P08908. actives 0.68% (n = 62,000). CHO 5-HT1a Ga15 NFAT-bla reporter, antagonist mode;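 active = inhibition above the mean of all tested compounds plus 3 SD, cut at about 43% in these data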;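 also: receptor stimulated by 5-CT agonist at 100 nM near EC80; beta-lactamase reporter measured by ratiometric fluorescence of a cleavable substrate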
5HT1E ag = 5-HT1E (human) receptor agonism; CHO 5-HT1E Ga15 NFAT-bla reporter, FRET; 0% DMSO wells, 100% control agonist wells; P28566; activation, % at 6 µM; AID 574; actives 0.69% (n = 65,000);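 active = activation above a set limit, the screen-wide mean activation plus 3 SD, cut at about 8.5% in these data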;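 also: 100% = positive control agonist at 1 µM giving full maximal response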
S1P3 ag = agonists of human S1P3 receptor | Q99500 | S1P3 NFAT-BLA reporter cells, agonism, FRET ratio; relative to 1 µM S1P, basal subtracted | activation, % at 4.5 µM | actives 0.1% (n = 60,000);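 active = activation above the screen-wide mean plus 3 SD, cut at about 4.5% in these data, passing the limit was not always enough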
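material = human S1P3 NFAT-BLA reporter CHO cells | schedule = 4 h compound at 37 °C, 2 h substrate at RT | measured by = fluorescent BLA substrate, ex 405 nm, em 460/535 nm ratio | controls = 1 µM S1P reference | replication = primary once, confirmation triplicate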
S1P1 ag-PAM = activates or potentiates agonism at human S1P1 receptor; P21453; activation, % at 9.5 µM; AID 449; actives 0.57% (n = 56,000); S1P1 CRE-bla cells, forskolin, beta-lactamase FRET, potentiator mode; S1P1 agonist co-added at EC20, 2 nM; 100% = saturating reference agonist, 0% = basal;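 active = activation above a cutoff set at the mean activation of all tested compounds plus 3 SD, cut at about 54% in these data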;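 also: forskolin at 4 µM as EC80 and the EC20 agonist is SEW2871; 100% = SEW2871 at its EC100 plus forskolin at EC80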
* hit, by the source's call; · = no result shown. Hits are enriched below; roughly 2.9% of the tested compounds scored in any of these assays.

SMILES	HTR1A agonist	HTR1E antagonist	5-HT1A blocker	5HT1E ag	S1P3 ag	S1P1 ag-PAM
CSc1nc2ccc(NS(=O)(=O)c3ccc4c(c3)OCCO4)cc2s1	-3	-3	-3	-1	·	·
O=C(C1CCCN(S(=O)(=O)c2cccc3cccnc23)C1)N1CCN(c2ccccc2F)CC1 (configuration not stated)	0	-7	-17	1	-2	44
COc1cc(CN2CCN(c3cccc(C)c3C)CC2)cc(Br)c1O	1	2	10	36*	-2	-20
O=C1C2C3C=CC(CO)(O3)C2C(=O)N1c1ccc(-c2ccccc2)cc1 (configuration not stated)	-6	61*	88*	0	·	·
COc1ccc(-c2[nH]ncc2-c2ccc3c(c2)OCCO3)c(O)c1	-3	16	44*	0	-1	91*
CC(C)C(=O)NC(c1ccco1)c1ccc2cccnc2c1O (configuration not stated)	-1	30*	39	-1	-2	4
Cc1cccc(OCc2nc(C#N)c(NCc3ccc4c(c3)OCO4)o2)c1	-1	6	43*	0	·	·
CSc1ccc2nnc(-c3cccc(F)c3)n2n1	20*	6	-6	0	1	-20
Cc1nn(Cc2ccc(Cl)c(Cl)c2)c(C)c1NC(=O)c1cc(CC(C)C)on1	2	16	-1	1	-1	76*
Cc1ccc(-c2nn3c(C)nnc3s2)cc1NCc1c(F)cccc1Cl	0	8	45*	2	-2	·
Cc1ccc(C(=O)CSc2nnc(COc3cccc4cccnc34)o2)cc1	-2	10	-3	0	-1	12
CC1CN(CCC(=O)Nc2ccc3c(c2)OCO3)CC(C)O1 (configuration not stated)	1	-3	-11	1	·	·
Cc1ccc(NC(=O)C2CCN(S(=O)(=O)c3c(C)n[nH]c3C)CC2)nc1	-2	7	2	-2	-1	-16
COc1ccc(S(=O)(=O)N2CCCCC2)cc1C(C)C	0	5	10	34*	0	13
COc1ccccc1N1CCN(c2nc(-c3ccccc3)cc(C(F)(F)F)n2)CC1	-3	-6	2	-1	·	·
COc1ccccc1NC(=O)N1CCc2[nH]c3ccc(F)cc3c2C1	1	29*	29	-2	1	13
COC(=O)Cn1cnc2c(nnn2-c2cccc(Cl)c2)c1=O	-2	0	-5	0	0	-6
Cc1cc(N2CCC(N(C)C3CCCC3)CC2)nc2cc(O)ccc12	-1	3	-2	0	0	0
Nc1nnnn1/N=C/C(Br)=C/c1ccccc1	-2	48*	85*	1	-1	71
O=C(CCN1C(=O)c2ccccc2C1=O)N1CCC(c2ccccc2)C1 (configuration not stated)	32*	-5	-6	1	1	·
CCn1c(=O)cc(SCC(=O)NCCCN2CCN(c3ccccc3F)CC2)c2ccccc21	8	-11	69*	1	-2	-11
CCOC(=O)c1[nH]c(C)c(C(=O)OCCN2C(=O)c3ccccc3C2=O)c1C	2	37*	10	-2	-1	6
CCCSc1nc(N2CCOCC2)c2c(c1C#N)CCCC2	0	8	·	1	23*	59
CCOC(=O)c1c(C)[nH]c(C(=O)OC/C(O)=C(\C#N)c2nc3ccccc3[nH]2)c1C	0	49*	6	3	1	-18
O=C(NCCc1c[nH]c2ccccc12)C(F)(F)C(F)F	0	11	9	26*	-1	6
SMILES	HTR1A agonist	HTR1E antagonist	5-HT1A blocker	5HT1E ag	S1P3 ag	S1P1 ag-PAM
COc1ccc(OC)c(NC(=O)CCN2CCN(c3ccccc3)CC2)c1	0	2	5	0	-1	-16
O=S(=O)(Nc1nc2ccccc2nc1NCCN1CCOCC1)c1cccc(Cl)c1	-1	-5	-1	-1	0	-1
O=c1c2ccccc2nc2n1CC/C2=C/N1CCN(c2cccc(C(F)(F)F)c2)CC1	2	-8	9	39*	0	6
CCOC(=O)C1=C(C)NC(=O)NC1/C(C)=C/c1ccccc1 (configuration not stated)	0	0	-14	0	-1	-5
CCOc1ccc(-c2nc(-c3ccccc3C)no2)cc1	0	-8	-2	0	-1	110*
N#Cc1nc(COc2ccccc2)oc1N1CCC(Cc2ccccc2)CC1	-4	2	49*	-1	-1	8
C1=C(CCNC2=NCCCCC2)CCCC1	-2	-2	13	-1	-1	-14
Cc1nc(N2CCN(C)CC2)c2c(C)c(C(=O)Nc3ccc(F)cc3)sc2n1	0	-9	-8	20*	·	·
O=C1N(CN2CCC3(CC2)OCCO3)c2ccccc2C12OCCCO2	-3	0	-10	0	0	-7
c1ccc2c(c1)oc1c(N3CCN(Cc4ccc5c(c4)OCO5)CC3)ncnc12	63*	-10	29	0	-1	92*
FC(F)(F)c1cccc(N2CCN(Cc3cccnc3)CC2)c1	0	-3	-2	4	-1	-8
Fc1ccccc1COc1ccc(/C=N/n2cnnc2)cc1	-4	8	-16	-1	-1	88*
c1coc(CNc2ncnc3c2oc2ccccc23)c1	0	-1	-8	0	-1	18
CN1CCN(c2ccccc2NS(=O)(=O)c2ccc3c(c2)CCN3C(=O)C2CCC2)CC1	14	10	14	0	-1	-2
C/C=C(\CS(=O)(=O)c1ccccc1)S(=O)(=O)c1ccccc1	0	9	35	0	0	·
CCN(CC)c1ccc2cc(C(=O)Nc3cccnc3N3CCOCC3)c(=O)oc2c1	2	0	2	0	·	·
COc1ccccc1N1CCN(CCCNC(=O)Nc2ccccc2C)CC1	0	9	82*	3	·	·
Cc1cccc(NC(=O)CSc2ncnc3c2oc2ccccc23)c1	1	12	4	1	1	-36
CCc1ccc(S(=O)(=O)NCCc2csc(-c3ccccc3)n2)s1	-2	17	-1	-1	0	65*

From PubChem
